Consider 102 compounds from PubChem BioAssay AID1216 (Sanford-Burnham Center for Chemical Genomics, 2008).

In all, about 190,000 compounds went through this assay and about 660 (0.35%) were called active. Shown is part of a subset that was picked to be rich in actives. Unmarked numbers belong to inactive results.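 The calls were made as follows: active = activation factor of 2 or more at 20 µM; inactive = the rest.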

Chain of Mannose-6-phosphate isomerase (Homo sapiens) (P34949 whole entry, looked up): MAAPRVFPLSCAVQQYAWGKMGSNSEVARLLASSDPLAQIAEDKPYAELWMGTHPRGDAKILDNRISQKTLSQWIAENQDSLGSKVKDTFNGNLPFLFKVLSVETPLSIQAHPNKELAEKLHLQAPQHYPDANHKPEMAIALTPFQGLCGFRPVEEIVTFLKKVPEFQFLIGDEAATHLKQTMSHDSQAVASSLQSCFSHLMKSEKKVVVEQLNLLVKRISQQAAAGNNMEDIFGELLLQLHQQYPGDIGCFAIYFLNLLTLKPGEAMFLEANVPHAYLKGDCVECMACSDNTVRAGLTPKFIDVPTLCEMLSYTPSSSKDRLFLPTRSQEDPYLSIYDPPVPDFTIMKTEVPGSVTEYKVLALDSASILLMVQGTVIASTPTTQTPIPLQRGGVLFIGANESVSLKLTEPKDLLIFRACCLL

This experiment deals with Mannose-6-phosphate isomerase (Homo sapiens) (UniProt P34949). Nature of the experiment: human PMI activators, high substrate, primary screen, biochemical, fluorescence intensity, near-saturating mannose 6-phosphate (AID 1216). To be noted: coupled PMI enzyme assay, resazurin fluorescence, 20 min; at 20 µM; active compounds read high; 1 = untreated enzyme, 0 = substrate-free blank. In a few lines:
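Technique: Diaphorase-driven resazurin-to-resorufin fluorescence, excitation 544, emission 590 nm | Assay system: Human PMI in coupled enzyme assay | Times: Enzyme reaction with compound 20 min at room temperature | Medium: HEPES-buffered pH 7.4 with magnesium and detergent | Reagent: Mannose-6-phosphate 1.0 mM (near-saturating) plus 0.22 mM NADP+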
A general note: The colour change of resazurin is a common sign of viable cells or microbes.
Regarding `CS/C(=C\[N+](=O)[O-])Nc1ccc(C)cc1`, the activation factor is 1. The value for `O=S1(=O)CC/C(=N\Nc2ccc(F)cc2)c2ccsc21` was 2.6 (active); that for `Cc1ccc(Cl)cc1NC(=O)c1ccccn1` was 1. As for `CSc1nc(O)c(Cc2ccccc2)c(=O)[nH]1`, the figure is 1; as for `C=CCn1c(C)cc(C2=NNC(=NCC)SC2)c1C`, 1.1. The value for `O=C(NNc1cc(Cl)ccc1Cl)c1cccnc1Cl` was 2 (active); that for `COC(=O)c1nc(NC(=O)c2ccc(F)cc2)n[nH]1` was 1. For `Cc1cccc(N=C2NC(=O)/C(=C/c3cn(C)c4ccccc34)S2)c1`, the activation factor was 0.9. The value for `COCCCNC(=S)NC(=O)c1ccc([N+](=O)[O-])cc1` was 0.9. The value for `S=C(NC1CCCCC1)NN1CCOCC1` was 1.1. On to `CC(C)C(=O)Nc1ccc2oc(=O)ccc2c1`, for which the activation factor was 1. The value for `O=c1oc2ccccc2cc1-c1cn(-c2ccccc2)c(=S)[nH]1` was 2.3 (active); that for `Cc1ccc(N2C(=O)C3CC3C2=O)cc1` (configuration not stated) was 1; that for `CCc1cccc(CC)c1NC(=S)NCc1ccc2[nH]c(C)cc2c1` was 0.9. The value for `CCC(CC)C(=O)Nc1ccc(S(=O)(=O)Nc2nccs2)cc1` was 0.9; that for `CC(C)N(C(=O)Cn1cc(SCC(=O)N2CCCC2)c2ccccc21)C(C)C` was 1; that for `OCC1(Cc2ccccc2C(F)(F)F)CCN(Cc2cccc3cnccc23)CC1` was 0.9. As for `CCN(CC)C(=O)C(=O)Nc1cccc(Br)c1`, the figure is 0.9; as for `COc1ccc(C2CC(c3cccs3)=NN2C(=O)CSc2nncs2)cc1OC` (configuration not stated), 1; as for `O=C1CC(NNc2ccccc2)C(=O)N1c1cccc(Cl)c1` (configuration not stated), 2 (active). For the compound `COc1ccc(NC(=S)SC)cc1OC`, the activation factor was 0.7. Consider `COc1cccc2cc(/C(C)=N/NC(=O)c3ccco3)oc12`, for which the activation factor was 1.1.

For the compound `CCOC(=O)C1(O)CC(C)=NN1C(=O)c1cccc(Br)c1` (configuration not stated), the activation factor was 1.1.

Consider `C=C1c2cc(CC)ccc2NC(=O)N1c1ccc(C)cc1`, for which the activation factor is 2.1 (active). As for `COc1ccc(NC(=O)c2sc(N3CCOCC3)nc2-c2ccccc2)c(OC)c1`, the figure is 1; as for `CSc1ncccc1C(=O)OCc1ccc(Br)cc1`, 1; as for `Cn1nc(-c2ccccc2)c(CO)c1Sc1ccccc1`, 1. The value for `Cc1ccc(NN=Nc2nc3c([nH]2)c(=O)n(C)c(=O)n3C)cc1` was 2 (active); that for `Cc1ccc2nc(NCCCNC(=O)c3cnccn3)c(C#N)cc2c1` was 0.9. The value for `Cc1ccc(N/C=C/C(=O)c2ccccc2)cc1C` was 1.1; that for `Cc1ccc(N2NC(=O)/C(=C/C=C/c3ccco3)C2=O)cc1C` was 1.2. On to `Cc1cc(C(=O)N/N=C/c2ccc(N3CCOCC3)cc2)c(C)o1`, for which the activation factor is 1.1.

`COc1ccc(NC(=O)C(C)SCc2ccccc2)cc1` (configuration not stated): the activation factor was 1.

In the case of `Cn1cc(C(=O)NCc2ccccc2F)cn1`, the activation factor was 1. Turning to `Cc1cccc(C)c1NC(=O)c1ccc(CN2CCc3ccccc3C2)cc1`, the activation factor was 1. As to `O=C(Nc1ccccc1)c1cc2ccccc2[nH]1`, the activation factor is 0.9. In the case of `COc1cccc(CN2CCNC(=O)C2CC(=O)N(C)CCc2ccccn2)c1` (configuration not stated), the activation factor was 0.7.

On to `COc1ccc(C(=O)CSc2nc(C)cc(C)n2)cc1[N+](=O)[O-]`, for which the activation factor was 0.9. The value for `Cc1ccc(NC(=O)NC(=O)N(C2CCCCC2)S(=O)(=O)c2ccccc2)cc1` was 0.9; that for `COc1ccc(CNc2c(CO)cnc3c2cnn3C)cc1` was 1; that for `COc1ccc(OC)c(NC(=O)CN(Cc2ccc(Cl)cc2)S(C)(=O)=O)c1` was 0.8. Consider `CS(=O)(=O)N(CC(=O)NC1CCCC1)Cc1ccc(F)cc1`, for which the activation factor was 1. As for `C=CCc1ccccc1OCC(=O)N/N=C/c1ccccc1OCC`, the activation factor was 0.9. As for `CC(CC(=O)Nc1ccccc1)n1ccnc1` (configuration not stated), the figure is 1; as for `COC(=O)c1sc(=S)n(-c2ccccc2)c1N`, 0.9; as for `Cc1cc(C)c2nc(SCC(=O)N(C)C3CCS(=O)(=O)C3)cc(C)c2c1` (configuration not stated), 2 (active).

Consider `CSc1cccc(NC(=S)N(Cc2ccccc2)Cc2ccccn2)c1`, for which the activation factor was 0.9. As for `CCN(C(=O)COC(=O)c1cc(NS(=O)(=O)c2ccc(Cl)c([N+](=O)[O-])c2)ccc1O)C1CCCCC1`, the figure is 0.9; as for `COc1ccc(C2CC(c3cccs3)=NN2c2ccccc2)cc1` (configuration not stated), 1.2; as for `CCOc1ccc(C2c3[nH]c4ccccc4c3CCN2Cc2cn(CC)nc2C)cc1` (configuration not stated), 0.8.

On to `CC(NC(=O)C(=O)N/N=C/c1ccc(Cl)cc1)c1ccccc1` (configuration not stated), for which the activation factor was 1.1.

Take `Cc1nccn1CCC1CCCCN1C(=O)CCc1nnc(-c2ccsc2)o1` (configuration not stated): the activation factor was 0.9.

With `COc1ccc(N/N=C2/CCCCC2=O)cc1`, the activation factor was 2 (active). Turning to `CCOC(=O)/C(=N\Nc1cc(Cl)ccc1Cl)N1CCN(C)CC1`, the activation factor was 1.

With `O=C(NCc1ccccc1Cl)C1CCCO1` (configuration not stated), the activation factor is 1. `O=C(CSc1ncccn1)NCCc1ccccc1`: the activation factor is 1. As for `O=C(O)c1ccc(N/N=C/c2cn(-c3ccccc3)nc2-c2cccs2)cc1`, the figure is 1.7; as for `COc1ccc(Br)cc1/C=N/n1c(C)nnc1C`, 1; as for `S=c1[nH]nc(NCCc2ccccc2)s1`, 2.1 (active). With `COc1ccccc1NC(=O)C1=C(C)Nc2nc3ccccc3n2C1c1cccs1` (configuration not stated), the activation factor is 1. The value for `COc1ccc(CNC2CCCCC2)cc1` was 1. As for `O=C(Nc1ccccc1N1CCN(C(=O)c2ccccc2)CC1)c1ccc2c(c1)OCO2`, the activation factor is 0.9. The value for `COCCn1c(C)cc(C(=O)COC(=O)/C=C/c2cccc(OC)c2)c1C` was 1; that for `COc1ccc(/C=C/C(=O)c2cc(Br)ccc(=O)c2O)cc1` was 2.1 (active). As for `CCN(CC)CCN1C(=O)C(=O)/C(=C(/O)c2ccccc2)C1c1ccccc1F` (configuration not stated), the figure is 1; as for `S=C(c1ccc(-c2ccccc2)o1)N1CCCCC1`, 0.9; as for `CCn1c(N)c(Br)c(=O)[nH]c1=O`, 1.1.

`COC(=O)c1[nH]c2cccc(C)c2c1NC(=O)CN1CCCc2ccccc21`: the activation factor is 2.1 (active). Consider `CC1CCN(C(=O)c2ccc(S(=O)(=O)Cc3cc(F)ccc3F)c([N+](=O)[O-])c2)CC1`, for which the activation factor was 0.8. The value for `CC(C)(C)C(=O)c1cnc(Nc2ccccc2)s1` was 1; that for `COc1ccccc1NC(=S)N1CCN(C(c2ccccc2)c2ccccc2)CC1` was 1. In the case of `CN(C)CC(C)(C)CNC(=O)c1cc(Br)cc(Br)c1O`, the activation factor is 0.8.

`CC(C)(C)C(=O)CSc1nc2ccccc2o1`: the activation factor is 0.9. The value for `COc1ccccc1N(C)S(=O)(=O)c1ccc(Cl)c(C(=O)N2CCC(C(N)=O)CC2)c1` was 1.1; that for `O=C(c1cn(-c2ccccc2)nc1-c1cc2ccccc2oc1=O)N1CCOCC1` was 1; that for `Cc1ccc(OCc2n[nH]c(=S)n2-c2ccc(C)cc2)cc1` was 0.8.

For `O=C(CO/N=C/c1ccccc1OC(F)F)NC1CCCC1`, the activation factor is 1.1. Regarding `COc1ccc(C2CC(c3cccs3)=NN2C(=O)CSc2nnc(N)s2)cc1OC` (configuration not stated), the activation factor is 1. As for `O=C(/C=C/NCc1ccc(F)cc1)c1ccccc1`, the figure is 1; as for `O=C(Nc1cccnc1)c1cc2cc(Br)ccc2oc1=O`, 1.1; as for `COc1ccc(C(=O)/C=C/c2ccc(OC3CSC3)cc2)cc1`, 0.9. As for `CC(=O)c1cc(C#N)c(N2CC(C)OC(C)C2)nc1C` (configuration not stated), the figure is 1; as for `COc1cc(/C=N/O)ccc1OCc1ccc([N+](=O)[O-])cc1`, 1; as for `Cc1cc(C)c(OCCN2CC(C)OC(C)C2)c(Br)c1` (configuration not stated), 0.9. As for `O=C(/C=C\NCC(=O)c1ccccc1)c1ccccc1`, the figure is 2.5 (active); as for `C=CCNC(=O)c1ccccc1NC(=O)c1ccc(Cl)c(S(=O)(=O)Nc2cccc(C)c2C)c1`, 1; as for `O=C(COc1ccc(-c2ccccc2)cc1)NN=C1CCCC1`, 1.

As to `Cc1ccnc(NC(=O)CCC(=O)N(CC(=O)NCc2ccccc2)Cc2ccco2)c1`, the activation factor is 0.9. For the compound `CN1CCN(S(=O)(=O)c2cccc(C(=O)O)c2)CC1`, the activation factor was 1.1. The value for `CCC1=NN(C(=O)Cc2ccc([N+](=O)[O-])cc2)C(O)(c2ccc(Br)cc2)C1` (configuration not stated) was 0.9; that for `CCN(CC)S(=O)(=O)c1cc([N+](=O)[O-])ccc1N=Nc1c(O)n(C)c2ccccc12` was 1.1. As to `CCn1c(SCC(=O)N(C)C2CCS(=O)(=O)C2)nnc1-c1cccs1` (configuration not stated), the activation factor is 1.1. As to `O=C(Nc1ccc(NC(=O)c2ccco2)c(Cl)c1)c1cccc([N+](=O)[O-])c1`, the activation factor is 1. The value for `CCO[C@@H]1OC(C(=O)NCc2nc3ccccc3[nH]2)=C[C@H](C2CCCCC2)[C@H]1CCCO` was 0.9; that for `COC(=O)c1[nH]c2ccccc2c1NC(=O)CN1CCCc2ccccc21` was 0.9; that for `O=C(NC1CCCC1)C(c1ccc(N2CCOCC2)cc1)N(C(=O)c1ccco1)c1ccccc1F` (configuration not stated) was 0.9. As for `O=c1[nH]cnc2c1c(-c1ccccc1)cn2-c1ccc(F)cc1`, the figure is 1; as for `Cc1cccc(C)c1NC(=O)C1(C)c2cccc[n+]2CC(=O)N1Cc1cccs1` (configuration not stated), 2 (active). The value for `Cc1nc(C)c(-c2csc(NCCc3ccccc3)n2)s1` was 1; that for `COC(=O)c1sc2[nH]c(=S)n(N)c(=O)c2c1C` was 2 (active). Regarding `CCN(CC)CCN1C(=O)C(=O)/C(=C(/O)c2ccc(OC)c(OC)c2)C1c1ccccn1` (configuration not stated), the activation factor is 1.2. As for `COc1ccc(C2CC(c3cccs3)=NN2c2nc(C)c(C(C)=O)s2)cc1OC` (configuration not stated), the figure is 2 (active).
